This note sets out measurements from ChEMBL document CHEMBL4024754, “Development of Potent, Protease-Resistant Agonists of the Parathyroid Hormone Receptor with Broad β Residue Distribution” (J Med Chem, 2017).

Usually EC50 stands for the concentration needed to bring the measured effect to its halfway point.

Active and inactive are the calls of the source. The calls are words filed in the database; no cut-off is given here. Numbered stars: 1 amine (or outer) side, 2 acyl side, 3 side chain; on linkers, the order of the positions; unused ones are H or OH. Square brackets hold non-standard residues; d marks the D form. Peptide text beside a SMILES is read from it. * marks the point of attachment. NH(1S,2S-2-CONH2-cPent) = NC(=O)[C@H]1CCC[C@@H]1N*; ACPC(1S,2S) = N[C@H]1CCC[C@@H]1C(=O)*; X1 = O=C([C@H]1CCC[C@@H]1N[*:1])[*:2]; X2 = O=C([C@H]1CNC[C@@H]1N[*:1])[*:2]; Aib = CC(C)(N)C(=O)O

Assay [1] addresses T1, Parathyroid hormone/parathyroid hormone-related peptide receptor (Homo sapiens, UniProt Q03431).
T1 sequence (Q03431 whole entry): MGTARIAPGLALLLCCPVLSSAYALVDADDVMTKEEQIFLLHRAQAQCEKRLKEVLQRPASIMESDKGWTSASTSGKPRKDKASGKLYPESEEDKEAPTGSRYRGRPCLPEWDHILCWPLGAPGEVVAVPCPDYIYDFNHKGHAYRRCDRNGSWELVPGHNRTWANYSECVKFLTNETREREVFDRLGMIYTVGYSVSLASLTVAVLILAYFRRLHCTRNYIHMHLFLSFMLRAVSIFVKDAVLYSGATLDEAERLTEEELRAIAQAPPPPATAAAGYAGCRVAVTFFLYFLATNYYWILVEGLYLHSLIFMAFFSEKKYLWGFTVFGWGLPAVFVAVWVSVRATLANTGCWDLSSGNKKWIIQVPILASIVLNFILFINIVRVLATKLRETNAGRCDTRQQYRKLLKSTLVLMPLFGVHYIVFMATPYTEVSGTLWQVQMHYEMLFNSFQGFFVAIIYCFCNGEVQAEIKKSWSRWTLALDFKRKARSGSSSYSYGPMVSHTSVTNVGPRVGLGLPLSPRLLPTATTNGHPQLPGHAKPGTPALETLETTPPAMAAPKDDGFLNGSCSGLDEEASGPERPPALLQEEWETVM
As to the kind of experiment: Agonist activity at human PTH1 receptor expressed in human GP2.3 cells assessed as induction of cAMP after 12 to 20 mins by luciferase reporter gene assay. The following applies: read-out: EC50. In kind it is functional, cell-based. A general note: In a reporter assay the amount or activity of a reporter protein is the signal.

Assay [2] concerns the target T2, Parathyroid hormone/parathyroid hormone-related peptide receptor (Homo sapiens) (UniProt Q03431).
T2 sequence (whole entry): T1 sequence (Q03431 whole entry)
As to the kind of experiment: Displacement of [125I]-PTH(1 to 34 residues) from R0 state of human PTHR1 expressed in African green monkey COS7 cell membranes incubated for >1 hr in presence of GTPgammaS by gamma radiation method.

For assay [3], the target named is T2, Parathyroid hormone/parathyroid hormone-related peptide receptor (Homo sapiens). As to the kind of experiment: Agonist activity at human PTH1 receptor expressed in human GP2.3 cells assessed as induction of cAMP after 12 to 20 mins by luciferase reporter gene assay relative to PTH(1 to 34 residues)-NH2. The class given is functional, cell-based.
For assay [4] the target is unchanged. Description: Agonist activity at extracellular domain truncate human PTH1 receptor expressed in GD5 cells assessed as induction of cAMP after 12 to 20 mins by luciferase reporter gene assay. In kind it is functional, cell-based. Summed up: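 HEK293-derived lines stably expressing Glosensor cAMP reporter plus full-length human PTHR1 (GP2.3) or ECD-truncated PTHR1 (GD5). Confluent monolayers preincubated at room temperature in CO2-independent medium with 0.5 mM D-luciferin until baseline stable (30 min), then varied agonist concentrations added. Maximal luminescence (12−20 min) used for sigmoidal variable-slope fits.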

The target is the same in assay [5]. Description: Agonist activity at human PTH1 receptor expressed in human GP2.3 cells assessed as induction of cAMP at 0.1 to 100 nM preincubated with protease activity quenched SGF up to 4 hrs followed by compound transfer to GP2.3 cells by luciferase reporter gene assay. In kind it is functional, cell-based. In short, it runs like this: (§1)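 Control samples: simulated gastric fluid neutralized with 10× PBS, or intestinal fluid mixed with acetonitrile/TFA quench solution, before adding peptide. Gastric controls held up to 4 h. Then diluted and tested on luciferin-loaded GP2.3 cells at 100−0.1 nM final, alongside freshly prepared peptide.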

Assay [6] has the same target. Description: Agonist activity at human PTH1 receptor expressed in human GP2.3 cells assessed as induction of cAMP at 0.1 to 100 nM preincubated with protease activity quenched SIF followed by compound transfer to GP2.3 cells by luciferase reporter gene assay. In kind it is functional, cell-based. In short, it runs like this:
as §1

Take `CC[C@H](C)[C@H](NC(=O)[C@H](CC(C)C)NC(=O)[C@H]1CNC[C@@H]1NC(=O)[C@H](Cc1cnc[nH]1)NC(=O)[C@H](CC(C)C)NC(=O)[C@H](Cc1ccccc1)NC(=O)[C@H]1CNC[C@@H]1NC(=O)[C@H](CCCNC(=N)N)NC(=O)[C@H](CCCNC(=N)N)NC(=O)[C@H](CCCNC(=N)N)NC(=O)[C@H]1CCC[C@@H]1NC(=O)[C@H](CC(=O)O)NC(=O)[C@H](CCC(N)=O)NC(=O)[C@@H](NC(=O)[C@H]1CCC[C@@H]1NC(=O)[C@H](CCCCN)NC(=O)CNC(=O)[C@H](CCCCN)NC(=O)[C@H](CC(=O)O)NC(=O)[C@H](Cc1cnc[nH]1)NC(=O)[C@H](CC(C)C)NC(=O)[C@H]1CCC[C@@H]1NC(=O)[C@H](CCC(N)=O)NC(=O)[C@H]1CCC[C@@H]1NC(=O)[C@H](CCC(=O)O)NC(=O)[C@H](CO)NC(=O)[C@@H](NC(=O)[C@H]1CCC[C@@H]1N)C(C)C)[C@@H](C)CC)C(=O)N[C@@H](C)C(=O)N[C@H]1CCC[C@@H]1C(=O)N[C@H](C(=O)N[C@@H](Cc1cnc[nH]1)C(=O)N[C@H](C(=O)N[C@H]1CCC[C@@H]1C(N)=O)[C@@H](C)O)[C@@H](C)CC` ({ACPC(1S,2S)}-VSE[X1]Q[X1]LHDKGK[X1]IQD[X1]RRR[X2]FLH[X2]LIA[X1]IHT-{NH(1S,2S-2-CONH2-cPent)}): in assay [1], the concentration for a half-maximal effect (EC50) was 0.51 nM. Besides, the inhibition result in assay [2] is “Active”. The fold change (FC) in assay [3] came to 7.4.
The corresponding values for `CC[C@H](C)[C@H](NC(=O)[C@H]1CCC[C@@H]1NC(=O)[C@H](CCCCN)NC(=O)CNC(=O)[C@H](CCCCN)NC(=O)[C@H](CC(=O)O)NC(=O)[C@H](Cc1cnc[nH]1)NC(=O)[C@H](CC(C)C)NC(=O)[C@H]1CCC[C@@H]1NC(=O)[C@H](CCC(N)=O)NC(=O)[C@H]1CCC[C@@H]1NC(=O)[C@H](CCC(=O)O)NC(=O)[C@H](CO)NC(=O)[C@@H](NC(=O)[C@H]1CCC[C@@H]1N)C(C)C)C(=O)N[C@@H](CCC(N)=O)C(=O)N[C@@H](CC(=O)O)C(=O)N[C@H]1CCC[C@@H]1C(=O)N[C@@H](CCCNC(=N)N)C(=O)N[C@@H](CCCNC(=N)N)C(=O)N[C@@H](CCCNC(=N)N)C(=O)N[C@H]1CNC[C@@H]1C(=O)N[C@@H](CC(C)C)C(=O)N[C@@H](CC(C)C)C(=O)N[C@@H](CCC(=O)O)C(=O)N[C@H]1CNC[C@@H]1C(=O)N[C@@H](CC(C)C)C(=O)N[C@@H](CC(C)C)C(=O)NC(C)(C)C(=O)N[C@H]1CCC[C@@H]1C(=O)N[C@@H](CC(C)C)C(=O)N[C@@H](Cc1cnc[nH]1)C(=O)N[C@H](C(=O)N[C@H]1CCC[C@@H]1C(N)=O)[C@@H](C)O` ({ACPC(1S,2S)}-VSE[X1]Q[X1]LHDKGK[X1]IQD[X1]RRR[X2]LLE[X2]LL[Aib][X1]LHT-{NH(1S,2S-2-CONH2-cPent)}) are 0.36 nM, “Active” and 5.3.
Regarding `CC[C@H](C)[C@H](NC(=O)[C@H](CCC(=O)O)NC(=O)[C@H](CO)NC(=O)[C@@H](NC(=O)[C@@H](N)CO)C(C)C)C(=O)N[C@@H](CCC(N)=O)C(=O)N[C@@H](CC(C)C)C(=O)N[C@H]1CCC[C@@H]1C(=O)N[C@@H](Cc1cnc[nH]1)C(=O)N[C@@H](CC(N)=O)C(=O)N[C@@H](CC(C)C)C(=O)NCC(=O)N[C@@H](CCCCN)C(=O)N[C@@H](Cc1cnc[nH]1)C(=O)N[C@@H](CC(C)C)C(=O)N[C@@H](CC(N)=O)C(=O)N[C@@H](CO)C(=O)N[C@@H](CCSC)C(=O)N[C@@H](CCC(=O)O)C(=O)N[C@@H](CCCNC(=N)N)C(=O)N[C@H](C(=O)N[C@@H](CCC(=O)O)C(=O)N[C@@H](Cc1c[nH]c2ccccc12)C(=O)N[C@@H](CC(C)C)C(=O)N[C@@H](CCCNC(=N)N)C(=O)N[C@@H](CCCCN)C(=O)N[C@@H](CCCCN)C(=O)N[C@@H](CC(C)C)C(=O)N[C@@H](CCC(N)=O)C(=O)N[C@@H](CC(=O)O)C(=O)N[C@H](C(=O)N[C@@H](Cc1cnc[nH]1)C(=O)N[C@@H](CC(N)=O)C(=O)N[C@@H](Cc1ccccc1)C(N)=O)C(C)C)C(C)C`, the EC50 in assay [1] stood at 9.74 nM. The fold change (FC) in assay [3] came to 107. Moreover, the result in assay [4] was Active.
In the same order, the values of `CC[C@H](C)[C@H](NC(=O)[C@H](CCC(=O)O)NC(=O)[C@H](CO)NC(=O)[C@@H](NC(=O)[C@H]1CCC[C@@H]1N)C(C)C)C(=O)N[C@@H](CCC(N)=O)C(=O)N[C@@H](CC(C)C)C(=O)N[C@@H](CCSC)C(=O)N[C@@H](Cc1cnc[nH]1)C(=O)N[C@@H](CC(N)=O)C(=O)N[C@@H](CC(C)C)C(=O)NCC(=O)N[C@@H](CCCCN)C(=O)N[C@@H](Cc1cnc[nH]1)C(=O)N[C@@H](CC(C)C)C(=O)N[C@@H](CC(N)=O)C(=O)N[C@@H](CO)C(=O)N[C@@H](CCSC)C(=O)N[C@@H](CCC(=O)O)C(=O)N[C@@H](CCCNC(=N)N)C(=O)N[C@H](C(=O)N[C@@H](CCC(=O)O)C(=O)N[C@@H](Cc1c[nH]c2ccccc12)C(=O)N[C@@H](CC(C)C)C(=O)N[C@@H](CCCNC(=N)N)C(=O)N[C@@H](CCCCN)C(=O)N[C@@H](CCCCN)C(=O)N[C@@H](CC(C)C)C(=O)N[C@@H](CCC(N)=O)C(=O)N[C@@H](CC(=O)O)C(=O)N[C@H](C(=O)N[C@@H](Cc1cnc[nH]1)C(=O)N[C@@H](CC(N)=O)C(=O)N[C@@H](Cc1ccccc1)C(N)=O)C(C)C)C(C)C` ({ACPC(1S,2S)}-VSEIQLMHNLGKHLNSMERVEWLRKKLQDVHNF-NH2) are 0.15 nM, 1.6 and “Active”.
As for `CC[C@H](C)[C@H](NC(=O)[C@H](CCC(=O)O)NC(=O)[C@H](CO)NC(=O)[C@@H](NC(=O)[C@@H](N)CO)C(C)C)C(=O)N[C@H]1CCC[C@@H]1C(=O)N[C@@H](CC(C)C)C(=O)N[C@@H](CCSC)C(=O)N[C@@H](Cc1cnc[nH]1)C(=O)N[C@@H](CC(N)=O)C(=O)N[C@@H](CC(C)C)C(=O)NCC(=O)N[C@@H](CCCCN)C(=O)N[C@@H](Cc1cnc[nH]1)C(=O)N[C@@H](CC(C)C)C(=O)N[C@@H](CC(N)=O)C(=O)N[C@@H](CO)C(=O)N[C@@H](CCSC)C(=O)N[C@@H](CCC(=O)O)C(=O)N[C@@H](CCCNC(=N)N)C(=O)N[C@H](C(=O)N[C@@H](CCC(=O)O)C(=O)N[C@@H](Cc1c[nH]c2ccccc12)C(=O)N[C@@H](CC(C)C)C(=O)N[C@@H](CCCNC(=N)N)C(=O)N[C@@H](CCCCN)C(=O)N[C@@H](CCCCN)C(=O)N[C@@H](CC(C)C)C(=O)N[C@@H](CCC(N)=O)C(=O)N[C@@H](CC(=O)O)C(=O)N[C@H](C(=O)N[C@@H](Cc1cnc[nH]1)C(=O)N[C@@H](CC(N)=O)C(=O)N[C@@H](Cc1ccccc1)C(N)=O)C(C)C)C(C)C`, in assay [1], the EC50 stood at 0.34 nM. The fold change (FC) in assay [3] was determined as 3.7. Also, the outcome in assay [4] was Active.
As to `CC[C@H](C)[C@H](NC(=O)[C@H](CCC(=O)O)NC(=O)[C@H](CO)NC(=O)[C@@H](NC(=O)[C@H]1CCC[C@@H]1N)C(C)C)C(=O)N[C@@H](CCC(N)=O)C(=O)N[C@H]1CCC[C@@H]1C(=O)N[C@@H](CCSC)C(=O)N[C@@H](Cc1cnc[nH]1)C(=O)N[C@@H](CC(N)=O)C(=O)N[C@@H](CC(C)C)C(=O)NCC(=O)N[C@@H](CCCCN)C(=O)N[C@H]1CCC[C@@H]1C(=O)N[C@@H](CC(C)C)C(=O)N[C@@H](CC(N)=O)C(=O)N[C@@H](CO)C(=O)N[C@H]1CCC[C@@H]1C(=O)N[C@@H](CCC(=O)O)C(=O)N[C@@H](CCCNC(=N)N)C(=O)N[C@H](C(=O)N[C@H]1CNC[C@@H]1C(=O)N[C@@H](Cc1c[nH]c2ccccc12)C(=O)N[C@@H](CC(C)C)C(=O)N[C@@H](CCCNC(=N)N)C(=O)N[C@H]1CNC[C@@H]1C(=O)N[C@@H](CCCCN)C(=O)N[C@@H](CC(C)C)C(=O)N[C@@H](CCC(N)=O)C(=O)N[C@H]1CCC[C@@H]1C(=O)N[C@H](C(=O)N[C@@H](Cc1cnc[nH]1)C(=O)N[C@@H](CC(N)=O)C(=O)N[C@H]1CCC[C@@H]1C(N)=O)C(C)C)C(C)C` ({ACPC(1S,2S)}-VSEIQ[X1]MHNLGK[X1]LNS[X1]ERV[X2]WLR[X2]KLQ[X1]VHN-{NH(1S,2S-2-CONH2-cPent)}), the outcome in assay [5] and in assay [6] was Active. The fold change (FC) in assay [3] was 8.7.
